Assay results: ChEMBL document CHEMBL3259663, “3-Amido-3-aryl-piperidines: A Novel Class of Potent, Selective, and Orally Active GlyT1 Inhibitors” (ACS Med Chem Lett, 2014)
≈ marks a conversion by molar mass, not a printed value.

Assays:
[1] = Octanol-phosphate buffer partition coefficient, log D of the compound at pH 7.4; format: physicochemical
Procedure, shortened: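 Distribution coefficient measured between 1-octanol and phosphate buffer at pH 7.4.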

[2] = Genotoxicity in micronucleus (unknown origin) by MNT test
MDR1 (P-gp) = assay: Efflux ratio of permeability in pig LLC-PK1 cells expressing human MDR1; format: ADME, cell-based, Sus scrofa
Procedure, shortened: (§1)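 Efflux ratio measured in LLC-PK1 cells stably expressing human MDR1 or mouse MDR1A.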

Cytochrome P450 2C19 = Cytochrome P450 2C19 (Homo sapiens, UniProt P33261); assay: Inhibition of CYP2C19 (unknown origin); format: ADME
Striatum = assay: Effect on plasma glycine level in rat striatum at 10 mg/kg, po; format: functional
Procedure, shortened: (§2)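 Rat striatal microdialysis after a 10 mg/kg oral dose. Extracellular glycine measured as fold over basal levels, with sampling stopped at 3 h. Plasma and brain exposures determined at 3 h post-dose. n = 6.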

[3] = Ratio of drug level in rat brain after 3 hrs to EC50 for human GlyT1 by [3H]glycine uptake assay
[4] = Ratio of drug level from brain to plasma rat at 10 mg/kg, po; format: ADME, organism-based; design: dose 10 mg/kg, route oral; settings: brain and plasma, read-out: BPR; procedure, shortened: as §2
Brain = assay: Effect on brain glycine level in rat striatum at 10 mg/kg, po; format: functional; procedure, shortened: as §2
Cytochrome P450 3A4 = Cytochrome P450 3A4 (Homo sapiens, UniProt P08684); assay: Inhibition of CYP3A4 (unknown origin); format: ADME
[5] = Dissociation constant, pKa of the compound by capillary electrophoresis; format: physicochemical
Procedure, shortened: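 pKa determined by capillary electrophoresis.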

[6] = Ratio of drug level from brain to plasma in mouse at 7.7 mg/kg, po after 1.5 hrs; format: ADME, organism-based; design: dose 7.7 mg/kg, route oral; settings: brain and plasma, read-out: BPR
Procedure, shortened: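 Mouse PK after a 7.7 mg/kg oral dose. Brain/plasma ratio taken at 1.5 h. Values are the average of two independent experiments.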

[7] = target: T1, Sodium- and chloride-dependent glycine transporter 2 (Homo sapiens, UniProt Q9Y345); assay: Inhibition of human GlyT2 expressed in cells assessed as [3H]glycine uptake; format: cell-based
T1 sequence (Q9Y345 whole entry): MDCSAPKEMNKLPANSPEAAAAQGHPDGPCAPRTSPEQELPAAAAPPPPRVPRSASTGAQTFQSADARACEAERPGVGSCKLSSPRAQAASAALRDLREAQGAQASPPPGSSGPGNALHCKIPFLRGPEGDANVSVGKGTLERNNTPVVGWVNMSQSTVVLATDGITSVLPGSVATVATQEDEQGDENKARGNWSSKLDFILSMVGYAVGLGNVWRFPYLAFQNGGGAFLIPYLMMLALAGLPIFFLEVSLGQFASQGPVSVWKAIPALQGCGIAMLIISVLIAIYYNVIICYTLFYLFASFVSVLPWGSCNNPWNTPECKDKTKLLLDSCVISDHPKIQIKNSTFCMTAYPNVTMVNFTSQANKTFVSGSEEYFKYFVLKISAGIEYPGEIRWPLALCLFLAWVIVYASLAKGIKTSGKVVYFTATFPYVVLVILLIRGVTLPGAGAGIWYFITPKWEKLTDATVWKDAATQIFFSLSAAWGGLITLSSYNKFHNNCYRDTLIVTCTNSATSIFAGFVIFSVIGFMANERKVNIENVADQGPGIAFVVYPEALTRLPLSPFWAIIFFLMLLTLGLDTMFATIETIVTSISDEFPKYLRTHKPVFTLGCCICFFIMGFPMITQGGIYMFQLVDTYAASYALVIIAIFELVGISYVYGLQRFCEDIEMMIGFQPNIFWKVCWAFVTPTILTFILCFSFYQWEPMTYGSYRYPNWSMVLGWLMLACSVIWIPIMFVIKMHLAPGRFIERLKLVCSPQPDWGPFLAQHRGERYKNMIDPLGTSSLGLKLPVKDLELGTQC

Salmonella typhimurium = assay: Genotoxicity in Salmonella typhimurium by Ames test; format: toxicity, organism-based; settings: salmonella enterica subsp. enterica serovar typhimurium
MDR1A (P-gp) = assay: Efflux ratio of permeability in pig LLC-PK1 cells expressing mouse MDR1A; format: ADME, cell-based, Sus scrofa; procedure, shortened: as §1
[8] = Solubility of the compound at pH 6.5 by lyophilization solubility assay; format: physicochemical; settings: buffer
Procedure, shortened: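 Lyophilization solubility assay. DMSO solution of compound is lyophilized, dissolved in 0.05 M phosphate buffer pH 6.5, stirred 1 h, then shaken 2 h.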

[9] = target: T2, Sodium- and chloride-dependent glycine transporter 1 (Homo sapiens, UniProt P48067); assay: Inhibition of human GlyT1 expressed in cells assessed as [3H]glycine uptake; format: cell-based
T2 sequence (P48067 whole entry): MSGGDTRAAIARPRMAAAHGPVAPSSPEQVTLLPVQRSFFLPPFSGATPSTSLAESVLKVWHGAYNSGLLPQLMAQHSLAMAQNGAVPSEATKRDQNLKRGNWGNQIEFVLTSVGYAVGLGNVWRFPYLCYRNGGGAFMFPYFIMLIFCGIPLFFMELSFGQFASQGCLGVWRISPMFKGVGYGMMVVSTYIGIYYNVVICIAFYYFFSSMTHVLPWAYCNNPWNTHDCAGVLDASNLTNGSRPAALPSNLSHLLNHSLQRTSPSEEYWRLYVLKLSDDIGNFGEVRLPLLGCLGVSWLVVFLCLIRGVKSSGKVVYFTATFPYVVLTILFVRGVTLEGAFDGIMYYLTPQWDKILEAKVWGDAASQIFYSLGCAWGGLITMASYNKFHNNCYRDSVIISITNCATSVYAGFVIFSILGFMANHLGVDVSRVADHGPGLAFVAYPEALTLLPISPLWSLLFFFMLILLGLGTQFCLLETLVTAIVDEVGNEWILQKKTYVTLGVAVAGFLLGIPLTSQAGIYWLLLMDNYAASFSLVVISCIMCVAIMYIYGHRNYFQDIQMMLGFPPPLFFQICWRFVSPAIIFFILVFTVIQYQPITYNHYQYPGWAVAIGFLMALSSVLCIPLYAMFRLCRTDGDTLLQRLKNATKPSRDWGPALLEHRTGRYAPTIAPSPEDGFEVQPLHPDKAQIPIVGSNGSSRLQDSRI
Procedure, shortened: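 [³H]-glycine uptake inhibition in cells transfected with human GlyT1. EC₅₀ values are the average of at least two independent experiments.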

[10] = Volume of distribution at steady state in mouse at 1.7 mg/kg, iv; format: ADME, organism-based; design: dose 1.7 mg/kg, route intravenous; settings: in vivo, read-out: Vdss
Procedure, shortened: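 Mouse PK, single iv dose of 1.7 mg/kg. Values are the average of two independent experiments.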

Cytochrome P450 3A4, sequence (P08684 whole entry): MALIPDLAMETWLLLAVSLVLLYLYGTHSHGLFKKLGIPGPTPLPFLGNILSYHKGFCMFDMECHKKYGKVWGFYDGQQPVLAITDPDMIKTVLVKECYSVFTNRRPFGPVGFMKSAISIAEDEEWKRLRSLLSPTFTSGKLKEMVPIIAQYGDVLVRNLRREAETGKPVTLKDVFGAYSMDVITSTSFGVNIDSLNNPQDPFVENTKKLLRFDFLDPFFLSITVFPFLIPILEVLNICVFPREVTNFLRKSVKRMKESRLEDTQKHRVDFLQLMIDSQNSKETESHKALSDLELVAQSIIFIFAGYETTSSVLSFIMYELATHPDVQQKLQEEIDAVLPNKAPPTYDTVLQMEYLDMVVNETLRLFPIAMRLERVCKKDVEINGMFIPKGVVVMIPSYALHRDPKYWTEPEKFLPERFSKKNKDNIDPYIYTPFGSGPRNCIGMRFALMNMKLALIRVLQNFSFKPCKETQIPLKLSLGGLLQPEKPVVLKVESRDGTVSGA
Cytochrome P450 2C19, sequence (P33261 whole entry): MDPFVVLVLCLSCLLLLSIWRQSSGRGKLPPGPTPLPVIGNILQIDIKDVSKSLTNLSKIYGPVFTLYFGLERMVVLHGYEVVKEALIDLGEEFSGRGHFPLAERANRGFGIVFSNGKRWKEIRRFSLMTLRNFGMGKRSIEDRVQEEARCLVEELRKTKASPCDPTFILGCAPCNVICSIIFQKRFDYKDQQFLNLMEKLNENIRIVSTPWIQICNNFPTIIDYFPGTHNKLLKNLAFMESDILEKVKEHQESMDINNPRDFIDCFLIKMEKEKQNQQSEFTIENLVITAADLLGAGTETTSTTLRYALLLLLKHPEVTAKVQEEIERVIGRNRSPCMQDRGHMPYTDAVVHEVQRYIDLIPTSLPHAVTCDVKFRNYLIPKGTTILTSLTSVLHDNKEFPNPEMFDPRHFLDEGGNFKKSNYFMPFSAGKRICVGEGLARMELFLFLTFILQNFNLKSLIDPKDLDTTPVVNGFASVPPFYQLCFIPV

logD [1]: 3.12
efflux ratio (MDR1 (P-gp)): 0.9
IC50 (Cytochrome P450 2C19): 46 µM
Kp [4]: 0.08
IC50 (Cytochrome P450 3A4): > 50 µM
pKa [5]: 7.72
Kp at 1.5 h [6]: 4.3
EC50 [7]: 15 µM
efflux ratio (MDR1A (P-gp)): 1.5
solubility [8]: 147 µg/mL (≈ 335 µM)
EC50 [9]: 0.01 µM
Vd [10]: 8 L/kg
Compound: COc1cc(C(F)(F)F)cc(SC)c1C(=O)N[C@@]1(c2ccccc2)CCCN(C)C1
Activity [2]: Non-toxic
Activity (Striatum): 713 ng/mL
Ratio [3]: 13
Activity (Brain): 60 ng/mL
Activity (Salmonella typhimurium): Non-toxic
